ChEMBL document CHEMBL3045051 (Med Chem Res, 2011)
Active and inactive are the calls of the source. No cut-off for these calls is given here.

Experiments:
Coxsackievirus B4 [1] = experiment: Antiviral activity against Human coxsackievirus B4 infected VERO cells assessed as inhibition of virus-induced cytopathicity; assay type: functional, organism-based
Method in brief: (§1)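 Confluent monolayers (feline kidney Crandell, Vero, HEL or HeLa, as named for each virus) were infected with 100 CCID50 of virus and allowed to adsorb for 1 h. Unbound virus was then removed, and cultures were incubated with test compound in serial dilutions (200, 40, 8 … µM). Cytopathicity was scored once untreated infected controls reached complete cytopathic effect.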

[2] = test system: Vesicular stomatitis virus; experiment: Antiviral activity against Vesicular stomatitis virus infected HEL cells assessed as inhibition of virus-induced cytopathicity; assay type: functional, organism-based
Feline coronavirus = experiment: Antiviral activity against Feline coronavirus infected feline kidney crandell cells assessed as inhibition of virus-induced cytopathicity; assay type: functional, organism-based; method in brief: as §1
Influenza A virus = experiment: Antiviral activity against Unidentified Influenza A virus (H1N2) infected MDCK cells assessed as inhibition of virus-induced cytopathicity; assay type: functional, organism-based
[3] = test system: Radical scavenging activity; experiment: Antioxidant activity assessed as DPPH radical scavenging activity at 1 X 10^-4 M after 20 min; assay type: functional
Method in brief: (§2)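 Test compound was mixed with DPPH (0.05 and 0.1 mM) in ethanol. Absorbance at 517 nm was read after 20 and 60 min and compared with the NDGA standard, with ethanol as control. Each experiment was run at least in triplicate, and the SD of absorbance was <10% of the mean.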

[4] = biological target: T1, Seed linoleate 13S-lipoxygenase-1 (Glycine max, UniProt P08170); experiment: Inhibition of Glycine max (soybean) lipoxygenase using sodium linoleate as substrate
T1 sequence (P08170 whole entry): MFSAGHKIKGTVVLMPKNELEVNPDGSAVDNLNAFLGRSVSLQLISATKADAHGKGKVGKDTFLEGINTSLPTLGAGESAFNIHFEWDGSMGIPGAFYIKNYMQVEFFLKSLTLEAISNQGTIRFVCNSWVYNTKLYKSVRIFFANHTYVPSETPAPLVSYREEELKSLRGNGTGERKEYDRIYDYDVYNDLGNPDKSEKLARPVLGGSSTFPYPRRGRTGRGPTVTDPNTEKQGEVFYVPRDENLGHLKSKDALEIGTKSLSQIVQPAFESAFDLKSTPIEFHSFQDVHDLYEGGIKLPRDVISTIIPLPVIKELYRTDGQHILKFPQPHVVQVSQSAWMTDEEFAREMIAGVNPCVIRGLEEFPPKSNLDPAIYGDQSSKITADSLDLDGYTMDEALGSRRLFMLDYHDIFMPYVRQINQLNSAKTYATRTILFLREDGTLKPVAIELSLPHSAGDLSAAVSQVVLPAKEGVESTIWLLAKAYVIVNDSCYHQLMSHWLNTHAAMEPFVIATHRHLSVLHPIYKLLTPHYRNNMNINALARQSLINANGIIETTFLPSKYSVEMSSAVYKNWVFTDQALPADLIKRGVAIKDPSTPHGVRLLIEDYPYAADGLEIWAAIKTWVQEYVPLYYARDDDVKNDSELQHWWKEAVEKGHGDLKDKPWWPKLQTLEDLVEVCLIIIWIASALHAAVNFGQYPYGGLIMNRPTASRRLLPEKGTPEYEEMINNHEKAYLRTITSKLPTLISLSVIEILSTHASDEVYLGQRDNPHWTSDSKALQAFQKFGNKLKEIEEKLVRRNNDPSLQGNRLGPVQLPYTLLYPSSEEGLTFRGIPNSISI

[5] = test system: Radical scavenging activity; experiment: Antioxidant activity assessed as DPPH radical scavenging activity at 5 X 10^-5 M after 20 min; assay type: functional; method in brief: as §2
[6] = test system: Radical scavenging activity; experiment: Antioxidant activity assessed as DPPH radical scavenging activity at 1 X 10^-4 M after 60 min; assay type: functional; method in brief: as §2
[7] = test system: Vesicular stomatitis virus; experiment: Antiviral activity against Vesicular stomatitis virus infected Hela cells assessed as inhibition of virus-induced cytopathicity; assay type: functional, organism-based
[8] = Antioxidant activity assessed as inhibition of AAPH-induced lipid peroxidation at 1 X 10^-4 M; assay type: functional
Human alphaherpesvirus 1 = experiment: Antiviral activity against […] 1 KOS infected in human HEL cells assessed as inhibition of virus-induced cytopathicity; assay type: functional, organism-based; method in brief: as §1
[9] = test system: Mammalian orthoreovirus 1; experiment: Antiviral activity against Mammalian orthoreovirus 1 infected VERO cells assessed as inhibition of virus-induced cytopathicity; assay type: functional, organism-based; method in brief: as §1
Sindbis virus = experiment: Antiviral activity against Sindbis virus infected Hela cells assessed as inhibition of virus-induced cytopathicity; assay type: functional, organism-based
Human respirovirus 3 = experiment: Antiviral activity against Human parainfluenza virus 3 infected Vero cells assessed as inhibition of virus-induced cytopathicity; assay type: functional, organism-based; method in brief: as §1
[10] = test system: Respiratory syncytial virus; experiment: Antiviral activity against Respiratory syncytial virus infected human HeLa cells assessed as inhibition of virus-induced cytopathicity; assay type: functional, organism-based; method in brief: as §1
Human alphaherpesvirus 2 = experiment: Antiviral activity against Human herpesvirus 2 strain G infected human HEL cells assessed as inhibition of virus-induced cytopathicity; assay type: functional, organism-based; method in brief: as §1
Coxsackievirus B4 [11] = experiment: Antiviral activity against Human coxsackievirus B4 infected human HeLa cells assessed as inhibition of virus-induced cytopathicity; assay type: functional, organism-based; method in brief: as §1
[12] = biological target: T2, Seed linoleate 13S-lipoxygenase-1 (Glycine max) (UniProt P08170); experiment: Inhibition of Glycine max (soybean) lipoxygenase using sodium linoleate as substrate at 1 X 10^-4
T2 sequence (whole entry): T1 sequence (P08170 whole entry)

Punta Toro virus = experiment: Antiviral activity against Punta Toro virus infected Hela cells assessed as inhibition of virus-induced cytopathicity; assay type: functional, organism-based
Vaccinia virus = experiment: Antiviral activity against Vaccinia virus infected human HEL cells assessed as inhibition of virus-induced cytopathicity; assay type: functional, organism-based; conditions: Orthopoxvirus vaccinia
[13] = Antioxidant activity assessed as inhibition of AAPH-induced lipid peroxidation at 1 X 10^-5 M; assay type: functional
[14] = test system: Radical scavenging activity; experiment: Antioxidant activity assessed as DPPH radical scavenging activity at 5 X 10^-5 M after 60 min; assay type: functional; method in brief: as §2

CC(C(=O)n1nnc2ccccc21)c1cccc(C(OC(=O)n2nnc3ccccc32)c2ccccc2)c1 (configuration not stated)
Activity (Coxsackievirus B4 [1]): inactive
Activity [2]: inactive
Activity (Feline coronavirus): inactive
Activity (Influenza A virus): inactive
Activity (Influenza A virus; H1N1): inactive
inhibition [3]: 2.5%
IC50 [4]: 21 µM
inhibition [5]: 2.9%
inhibition [6]: 5.4%
Activity [7]: inactive
inhibition [8]: 98%
Activity (Human alphaherpesvirus 1): inactive
Activity [9]: inactive
Activity (Sindbis virus): inactive
Activity (Human respirovirus 3): inactive
Activity [10]: inactive
Activity (Human alphaherpesvirus 2): inactive
Activity (Coxsackievirus B4 [11]): inactive
inhibition [12]: 95%
Activity (Punta Toro virus): inactive
Activity (Vaccinia virus): inactive
inhibition [13]: 15%
inhibition [14]: 3.7%

CC(C(=O)NCC1CCCCC1)c1cccc(C(OC(=O)NCC2CCCCC2)c2ccccc2)c1 (configuration not stated)
Activity (Coxsackievirus B4 [1]): inactive
Activity [2]: inactive
Activity (Feline coronavirus): inactive
Activity (Influenza A virus): inactive
Activity (Influenza A virus; H1N1): inactive
inhibition [3]: 1.6%
IC50 [4]: 95 µM
inhibition [5]: 1.7%
inhibition [6]: 5.2%
Activity [7]: inactive
inhibition [8]: 99.5%
Activity (Human alphaherpesvirus 1): inactive
Activity [9]: inactive
Activity (Sindbis virus): inactive
Activity (Human respirovirus 3): inactive
Activity [10]: inactive
Activity (Human alphaherpesvirus 2): inactive
Activity (Coxsackievirus B4 [11]): inactive
inhibition [12]: 56.6%
Activity (Punta Toro virus): inactive
Activity (Vaccinia virus): inactive
inhibition [13]: 1.4%
inhibition [14]: 3.1%

CC(C(=O)O)c1cccc(C(=O)c2ccccc2)c1 (configuration not stated) [KETOPROFEN]
Activity (Coxsackievirus B4 [1]): inactive
Activity [2]: inactive
Activity (Feline coronavirus): inactive
Activity (Influenza A virus): inactive
Activity (Influenza A virus; H1N1): inactive
inhibition [3]: 8.1%
IC50 [4]: 130 µM
inhibition [5]: 6.4%
inhibition [6]: 7.2%
Activity [7]: inactive
Activity (Human alphaherpesvirus 1): inactive
Activity [9]: inactive
Activity (Sindbis virus): inactive
Activity (Human respirovirus 3): inactive
Activity [10]: inactive
Activity (Human alphaherpesvirus 2): inactive
Activity (Coxsackievirus B4 [11]): inactive
Activity (Punta Toro virus): inactive
Activity (Vaccinia virus): inactive
inhibition [14]: 3.1%

CC(C(=O)NCc1ccccc1)c1cccc(C(OC(=O)NCc2ccccc2)c2ccccc2)c1 (configuration not stated)
Activity (Coxsackievirus B4 [1]): inactive
Activity [2]: inactive
Activity (Feline coronavirus): inactive
Activity (Influenza A virus): inactive
Activity (Influenza A virus; H1N1): inactive
inhibition [3]: inactive
IC50 [4]: 32 µM
inhibition [5]: 4.2%
inhibition [6]: 2.4%
EC50 [7]: 3 µM
inhibition [8]: 98.4%
Activity (Human alphaherpesvirus 1): inactive
Activity [9]: inactive
EC50 (Sindbis virus): 11 µM
Activity (Human respirovirus 3): inactive
Activity [10]: inactive
Activity (Human alphaherpesvirus 2): inactive
Activity (Coxsackievirus B4 [11]): inactive
inhibition [12]: 83.8%
EC50 (Punta Toro virus): 11 µM
Activity (Vaccinia virus): inactive
inhibition [13]: inactive
inhibition [14]: 5.3%

CC(C(=O)NC1CCCC1)c1cccc(C(OC(=O)NC2CCCC2)c2ccccc2)c1 (configuration not stated)
Activity (Coxsackievirus B4 [1]): inactive
Activity [2]: inactive
Activity (Feline coronavirus): inactive
Activity (Influenza A virus): inactive
Activity (Influenza A virus; H1N1): inactive
inhibition [3]: inactive
IC50 [4]: 86 µM
inhibition [5]: 3.2%
inhibition [6]: 2.3%
Activity [7]: inactive
inhibition [8]: 95.2%
Activity (Human alphaherpesvirus 1): inactive
Activity [9]: inactive
Activity (Sindbis virus): inactive
Activity (Human respirovirus 3): inactive
Activity [10]: inactive
Activity (Human alphaherpesvirus 2): inactive
Activity (Coxsackievirus B4 [11]): inactive
inhibition [12]: 69.6%
Activity (Punta Toro virus): inactive
Activity (Vaccinia virus): inactive
inhibition [13]: inactive
inhibition [14]: 2.8%
